# Assay results of several laboratories.
# Compare with care: the assays were run in different laboratories.
# NQO2: Ribosyldihydronicotinamide dehydrogenase [quinone] (NQO2, Homo sapiens, UniProt P16083)
# NPSR1: Neuropeptide S receptor (NPSR1, Homo sapiens, UniProt Q6W5P4)
# MAP2K5: Dual specificity mitogen-activated protein kinase kinase 5 (MAP2K5, Homo sapiens, UniProt Q13163)
# MC4R: Melanocortin receptor 4 (MC4R, Homo sapiens, UniProt P32245)
Compound,target,effect on,action,technique,pH,endpoint,value
Cc1cccc(Nc2ccccc2C(=O)O)c1C,NQO2,enzyme activity,inhibitor,absorbance,,Ki,> 500 µM
CNC(=O)[C@@]12C[C@@H]1[C@@H](n1cnc3c(NC4CC4c4ccccc4)nc(C#Cc4ccccc4)nc31)[C@H](O)[C@@H]2O (mixture of isomers),"Sodium-dependent noradrenaline transporter (SLC6A2, Homo sapiens, UniProt P23975)",ligand displacement,,radioligand,,Ki,2.31 µM
CC(C)(C)OC(=O)Nc1ncnc2c1C(c1ccccc1)c1c(ccc3ccccc13)O2 (centres unmarked),NPSR1,cAMP,antagonist,TR-FRET,,IC50,12.2 µM
Cc1cc(Nc2cc3ncccc3c(N[C@@H]3C[C@H]4CC[C@@H](C3)N4CCC#N)n2)n[nH]1,MAP2K5,binding,,competition with immobilised ligand,,Kd,0.065 µM
Nc1ncnc2c1ncn2[C@@H]1O[C@H](COP(=O)(O)OP(=O)(O)OP(=O)(O)O)[C@@H](O)[C@H]1O,"dnaA (Escherichia coli, UniProt P03004)",binding,,,,Kd,0.04 µM
CCOC(=O)c1ccc(-n2cnc3c(c2=N)C(c2cccc(OC)c2)c2c(ccc4ccccc24)O3)cc1 (centres unmarked),NPSR1,cAMP,antagonist,TR-FRET,,IC50,15.4 µM
CCN(CC)Cc1cc(Nc2ccnc3cc(Cl)ccc23)ccc1O,NQO2,enzyme activity,inhibitor,,,Ki,160 µM
CC(C)C[C@H](NC(=O)[C@H](Cc1c[nH]cn1)NC(=O)[C@H](CCCNC(=N)N)NC(=O)[C@H](CCCNC(=N)N)NC(=O)[C@@H](NC(=O)CNC(=O)[C@H](Cc1c[nH]cn1)NC(=O)[C@@H]1CCCN1C(=O)[C@H](CO)NC(=O)[C@@H]1CCCN1)[C@@H](C)O)C(=O)N1CCC[C@H]1C(=O)N[C@@H](CO)C(=O)N1CCC[C@H]1C(=O)N1CCC[C@H]1C(=O)O,"Growth factor receptor-bound protein 2 (GRB2, Homo sapiens, UniProt P62993)",binding,,NMR,pH 7.6,Kd,400 µM
CC(C)(C)c1cc(CN(C(=O)CN(Cc2ccc(Cl)cc2)S(=O)(=O)c2c(F)c(F)c(F)c(F)c2F)c2ccc(C(=O)O)c(O)c2)cc(C(C)(C)C)c1,"Signal transducer and activator of transcription 1-alpha/beta (STAT1, Homo sapiens, UniProt P42224)",cell-free assay,,FP,,Ki,> 60 µM
CC(C)[C@@H](CC[C@@H](C)[C@H]1CC[C@H]2[C@@H]3[C@H](O)C[C@H]4C[C@@H](NCCCNCCCCNCCCN)CC[C@]4(C)[C@H]3CC[C@]12C)OS(=O)(=O)O,"Tyrosine-protein phosphatase non-receptor type 12 (PTPN12, Homo sapiens, UniProt Q05209)",enzyme activity,inhibitor,,,Ki,40 µM
CC(C)C1=Cc2ccc3c(c2C(=O)C1=O)CCCC3(C)C,"Cholinesterase (BCHE, Homo sapiens, UniProt P06276)",enzyme activity,inhibitor,,,Ki,> 100 µM
NC(=O)N1c2ccccc2C=Cc2ccccc21,NQO2,enzyme activity,inhibitor,absorbance,,Ki,> 500 µM
Nc1ncnc2c1ncn2[C@@H]1O[C@H](COP(=O)(O)OP(=O)(O)OP(=O)(O)OP(=O)(O)OP(=O)(O)OC[C@H]2O[C@@H](n3cnc4c(N)ncnc43)[C@H](O)[C@@H]2O)[C@@H](O)[C@H]1O,"adk (Escherichia coli, UniProt P69441, R131A)",binding,,ITC,,Kd,0.576 µM
COc1ccc(C2c3c(n(CCCc4ccccc4)cnc3=N)Oc3ccc4ccccc4c32)cc1OC (centres unmarked),NPSR1,cAMP,antagonist,TR-FRET,,IC50,24.4 µM
Clc1ccc2c(c1)N(CCCN1CCN(CCCc3ccccc3)CC1)c1ccccc1S2,"Trypanothione reductase (TPR, Trypanosoma cruzi, UniProt P28593)",enzyme activity,inhibitor,absorbance,,Ki,0.331 µM
CCN(CC)CCCC(C)Nc1cnc(C(=O)Nc2ccc(Cl)c3cccnc23)cn1 (centres unmarked),"Muscarinic acetylcholine receptor M5 (CHRM5, Homo sapiens, UniProt P08912)",cell-free assay,,radioligand,,Ki,0.219 µM
COc1ccc(C2c3c(N)nc(Cc4ccccc4)nc3Oc3ccc4ccccc4c32)cc1OC (centres unmarked),NPSR1,cAMP,antagonist,TR-FRET,,IC50,77.2 µM
Cc1cnc(-c2ccc(-c3ccc(NC(=O)Nc4c(F)cc(F)cc4F)cc3F)c3c2C(=O)NC3)[nH]1,MAP2K5,binding,,competition with immobilised ligand,,Kd,0.0008 µM
COc1ccc(C2c3c(ncn(CCCc4ccccc4)c3=N)Oc3ccc4ccccc4c32)cc1OC (centres unmarked),NPSR1,cAMP,antagonist,TR-FRET,,IC50,24.4 µM
CCCC[C@H](NC(=O)[C@H](CO)NC(=O)[C@H](Cc1ccc(O)cc1)NC(=O)[C@H](CO)NC(C)=O)C(=O)N[C@@H](CCC(=O)O)C(=O)N[C@@H](Cc1c[nH]cn1)C(=O)N[C@@H](C)C(=O)N[C@@H](CCCNC(=N)N)C(=O)N[C@@H](Cc1c[nH]c2ccccc12)C(=O)NCC(=O)N[C@@H](CCCCN)C(=O)N1CCC[C@H]1C(=O)N[C@H](C(=O)NCC(=O)N[C@@H](CCCCN)C(=O)N[C@@H](CCCCN)C(=O)N[C@@H](CCCNC(=N)N)C(N)=O)C(C)C,MC4R,cAMP,agonist,,,EC50,0.257 µM
O=C(NCc1ccccc1)Nc1ncnc2c1C(c1ccccc1)c1c(ccc3ccccc13)O2 (centres unmarked),NPSR1,calcium signal,antagonist,,,IC50,> 30 µM
O=C(O)Cc1ccccc1Nc1c(Cl)cccc1Cl,NQO2,enzyme activity,inhibitor,,,Ki,> 1000 µM
COc1ccc(C2c3c(ncn(CCc4ccccc4)c3=N)Oc3ccc4ccccc4c32)cc1OC (centres unmarked),NPSR1,calcium signal,antagonist,,,IC50,> 30 µM
CC[C@H](C)[C@H](NC(=O)CN)C(=O)N[C@H](C(=O)N[C@@H](CC(N)=O)C(=O)N[C@H](C(=O)N[C@@H](CC(C)C)C(=O)N[C@@H](CCC(N)=O)C(=O)N[C@@H](CCCCN)C(=O)N[C@@H](Cc1ccc(O)cc1)C(=O)N[C@@H](Cc1ccc(O)cc1)C(=O)N[C@@H](CO)C(=O)N[C@@H](CCCNC(=N)N)C(=O)N[C@H](C(=O)N[C@@H](CCCNC(=N)N)C(=O)NCC(=O)NCC(=O)N[C@@H](CCCNC(=N)N)C(=O)N[C@H]1CSSC[C@@H](C(=O)N[C@@H](CO)C(=O)N[C@H](C(=O)N[C@@H](CCCNC(=N)N)C(=O)NCC(=O)N[C@@H](CCCNC(=N)N)C(=O)N[C@@H](CCCCN)C(=O)N[C@@H](CO)C(=O)N[C@@H](CO)C(=O)N[C@@H](CCCNC(=N)N)C(=O)N[C@@H](CCCNC(=N)N)C(=O)N[C@@H](CCCCN)C(=O)N[C@@H](CCCCN)C(N)=O)[C@@H](C)O)NC(=O)[C@H](CCCCN)NC(=O)CNC(=O)[C@H]([C@@H](C)CC)NC(=O)[C@H](CCC(N)=O)NC(=O)[C@H](CCC(=O)O)NC(=O)[C@H](CCC(=O)O)NC(=O)[C@H](CCCCN)NC(=O)[C@@H]2CCCN2C(=O)[C@H](CC(C)C)NC(=O)[C@H](CO)NC(=O)[C@H](CO)NC(=O)[C@H](CC(C)C)NC(=O)[C@H](C(C)C)NC(=O)[C@H](C)NC1=O)C(C)C)[C@@H](C)O)[C@@H](C)CC,MC4R,ligand displacement in cells,,,,Ki,0.567 µM
N=c1c2c(ncn1CCc1ccccc1)Oc1ccc3ccccc3c1C2c1ccccc1 (centres unmarked),NPSR1,calcium signal,antagonist,,,IC50,3.48 µM
COc1ccc(-c2nsc(NC(=O)[C@@H]3C[C@H]3C)c2C)cc1,"Metabotropic glutamate receptor 3 (GRM3, Homo sapiens, UniProt Q14832)",calcium signal,agonist,,,EC50,> 25 µM
